The record followed here is ChEMBL document CHEMBL4513216, “Probing the Open Global Health Chemical Diversity Library for Multistage-Active Starting Points for Next-Generation Antimalarials” (ACS Infect Dis, 2020).

The data set can be described thus: Toxicity liver stage against HepG2, at 10uM. Type of data set: cell-based. Further details: test concentration 10 uM, cell line HepG2-A16-CD81EGFP. Conditions: human, HepG2-A16-CD81EGFP cells; read-out: INHIBITION
In short, it runs like this: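 Uninfected HepG2-A16-CD81EGFP cells, 3 × 10^3 per well, 1536-well, plated on prespotted compound at 10 μM final, parasite-free screening media added to match infected plates; puromycin 10 μM positive, DMSO 0.5% negative; run in parallel with 48 h PbLuc assay at 37 °C, 5% CO2; viability by CellTiter-Glo luminescence, normalized to controls.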

Take `CC(c1cccc(S(N)(=O)=O)c1)N(C)CCCOc1ccccc1` (centres undefined): the cytotoxicity at 10 µM was -1.99%. Under `Cc1ccc(Cl)cc1NC(=O)Nc1c[nH]c(=O)[nH]c1=O` stands -7.58%. Under `N#Cc1c(Cl)nsc1NCc1ccc(N2CCC(CO)CC2)cc1` stands -4.73%; under `COCc1noc(-c2ccc(N3CCCC3c3ccc(F)cc3)nc2)n1` (centres undefined), 5.79%; under `CCNC(=O)CCS(=O)(=O)Cc1ccn(-c2cccc(F)c2)n1`, 11.1%.

In the case of `CN1C(=O)c2ccc(NC(=O)CSc3ccc4c(c3)CCC4)cc2C1=O`, the cytotoxicity at 10 µM came out at 0.0636%. `CCn1cnnc1CNC(=O)NCC(c1cccs1)N1CCCC1` (centres undefined): the cytotoxicity at 10 µM is -7.72%. Next, `Cc1cnccc1CN(C)C(=O)c1ccc(Cn2cnnn2)cc1`: 8.15%. `COc1cc(NC(=O)NC2CCOCC2)ccc1N1CCOC1=O`: the cytotoxicity at 10 µM was -4.59%. Take `COc1ccc(S(=O)(=O)NCCC(O)c2ccoc2)c(C)c1` (centres undefined): the cytotoxicity at 10 µM was -0.608%. Regarding `COC(=O)C1Cc2nc[nH]c2CN1Cc1ccc(Sc2ncccn2)o1` (centres undefined), the cytotoxicity at 10 µM was -3.94%. Consider `O=c1cc(-c2cc(O)cc(CCC3CCCCN3)c2)cc[nH]1` (centres undefined), for which the cytotoxicity at 10 µM was found to be 0.749%. Under `Cn1cc(S(=O)(=O)Nc2ccc(Cl)cn2)cc1C(N)=O` stands -1.7%. Consider `O=C1[C@H]2CN(Cc3ccc(F)cc3)C[C@H]2CN1c1ccsc1`, for which the cytotoxicity at 10 µM was -87.8%. Under `O=C(c1cc(C2CC2)on1)N1C[C@H]2CC[C@](O)(c3ccc(F)cc3)[C@H]2C1` stands 3.94%; under `CC(C)c1ccc(C(=O)O)cc1S(=O)(=O)Nc1ccc(=O)n(C)c1`, -13.1%. As to `N[C@H]1CCCN(C(=O)c2cnc(COc3ccccc3)nc2O)C1`, the cytotoxicity at 10 µM came out at 1.67%. Next, `COCC1CN(C(=O)CC2=CCCCC2)Cc2nnn(CC3CC3)c21` (centres undefined): -116%. Under `CC(=O)NCCCC(=O)N1CCc2[nH]c(-c3ccccc3)nc2C1` stands -3.73%.

On to `Cc1nn(C)c(C)c1C1CCCN1Cc1cccc(C(=O)N(C)C)c1` (centres undefined), for which the cytotoxicity at 10 µM is -11.9%. Next, `Cc1ncsc1C(=O)N(C)Cc1cccnc1`: -5.57%. Under `Cc1occc1C(=O)N1Cc2nccn2CC(CN2CCCC2)C1` (centres undefined) stands -105%; under `O=C(CSc1ccccc1)N1C[C@@H]2CC[C@H]1CN(Cc1ccncc1)C2`, -0.143%; under `CNC(=O)CN([C@H]1C[C@H]2CCOC[C@H]2C1)S(=O)(=O)c1ccccc1`, -1.63%. Next, `CC1CCCN(c2ccccc2OCC(=O)NC2CCOCC2)C1` (centres undefined): -23.5%. Take `CS(=O)(=O)NCC1CCCCN1Cc1ccccc1C#N` (centres undefined): the cytotoxicity at 10 µM was -11.5%.

For `CC1CCCCN1C1CN(c2ccnc(C(=O)NCc3ccco3)c2)C1` (centres undefined), the cytotoxicity at 10 µM was determined as 2.29%. On to `CCn1c(CC2CCN(C(=O)c3cc(C(C)C)n[nH]3)CC2)n[nH]c1=O`, for which the cytotoxicity at 10 µM is -44.4%. Under `CC(C)(C)c1ncc(C(=O)NCc2cccc(C(=O)N3CCCC3)c2)s1` stands -4.57%; under `CCOc1ccccc1-n1c(C2CC2)n[nH]c1=O`, 1.12%; under `CCC(C(=O)NC1(COC)CCCC1)n1cccn1` (centres undefined), -3.41%. Next, `Cc1ccc(-n2nnc(C(=O)NC(C)C)c2C2CC2)cc1`: -3.37%; `CNC(=O)CS(=O)(=O)C1CCN(S(=O)(=O)c2c(F)cccc2F)CC1`: -22%; `Cc1nc(C2CCCN(C(=O)COCc3ccccc3)C2)no1` (centres undefined): -2%. Next, `CCn1nc(C)cc1C(=O)N1C[C@H]2CCC[C@@]2(COc2ccccn2)C1`: 0.529%. With `CCCn1nccc1C(=O)N1CCCC(C(=O)CCc2ccccc2)C1` (centres undefined), the cytotoxicity at 10 µM was -1.08%. Under `CC1=Nc2c(c(=O)[nH]n2C2CCOCC2)C(c2cccc(Br)c2)S1` (centres undefined) stands 5.91%; under `Cn1cc(C2COC3(CCN(C(=O)c4cnccn4)CC3)C2)cn1` (centres undefined), -68.5%. Regarding `O=C(NCCc1cc(F)ccc1F)NCC(O)C1CC1` (centres undefined), the cytotoxicity at 10 µM is -2.99%. As for `COCCN1CCO[C@H]2CN(Cc3cccc(C)n3)C[C@H]21`, the cytotoxicity at 10 µM was -116%.

For `Cc1c(O)cccc1C(=O)N1CCCC2(C1)C(=O)N(C)c1ccccc12` (centres undefined), the cytotoxicity at 10 µM is 4.34%. Next, `CN(C)Cc1nc(C(C)(C)NC(=O)c2ccnn2C)no1`: 0.966%.

Consider `COC[C@@H]1CC[C@H]2[C@H](CCN2S(=O)(=O)c2cccc(F)c2)O1`, for which the cytotoxicity at 10 µM was 2.24%. Regarding `CN(C)CCn1c2c(ccc1=O)CCN(C(=O)c1cccs1)CC2`, the cytotoxicity at 10 µM was determined as 0.0915%. `CC(C)c1nnc(NC(=O)NCc2cccnc2NCCN(C)C)s1`: the cytotoxicity at 10 µM stood at 3.92%. Regarding `CCCN1CC[C@@H]2OC[C@H](C(=O)Nc3cccnc3)C[C@@H]2C1`, the cytotoxicity at 10 µM amounted to 5.7%.

Take `Cc1cccnc1CN(C)c1ncnc2[nH]ccc12`: the cytotoxicity at 10 µM turned out to be 4.77%. Next, `Cc1ccsc1CN(Cc1nc2c(cnn2C)c(=O)[nH]1)C(C)C`: -7.27%; `Cc1cc(C(=O)N2CCNC(=O)C2)c(C)n1Cc1ccccn1`: -2.33%. Next, `Cc1cccc(NC(=O)C2CCCN2C(=O)c2ccco2)c1C` (centres undefined): -2.59%; `Cc1nn(C)c2nc(N(CCN(C)C)CC3CCCO3)sc12` (centres undefined): -4.62%. Next, `O=C(Nc1cccnc1)[C@H]1CO[C@H]2CCNC[C@H]2C1`: 9.24%; `O=C1NCC2(CCN(C(=O)c3ccc4c(c3)CCCO4)CC2)O1`: -5.8%; `Cc1ccc(C)c(CSc2nnc(C(N)C(C)C)o2)c1` (centres undefined): 9.24%. With `CC(c1cccnc1)N(C)C(=O)NCCOc1ccc(C#N)cc1` (centres undefined), the cytotoxicity at 10 µM was -6.17%.

In the case of `COc1cccc(CN2CCN(c3cccc(C(C)C)n3)CC2)c1F`, the cytotoxicity at 10 µM was determined as 4.25%. For the compound `O=C(c1cccnc1)N1C[C@H]2CN(Cc3cccc(F)c3)C(=O)[C@H]2C1`, the cytotoxicity at 10 µM is -78.9%. Turning to `CCCc1nc(CN(CC)Cc2ccc(O)c(C(=O)O)c2)no1`, the cytotoxicity at 10 µM was -6.33%. Regarding `CC(C)CC(NC(=O)OC(C)(C)C)C(N)=O` (centres undefined), the cytotoxicity at 10 µM amounted to 3.29%.

Consider `O=C(NC1(c2nnn(CC3CCCO3)n2)CCCC1)c1ccccc1` (centres undefined), for which the cytotoxicity at 10 µM came out at 13.2%. Next, `Cc1ncc(C(=O)Nc2cncnc2N(C)C)c(Cl)c1Cl`: 0.776%. Take `CC(C)=CCN1CCN(CCCOc2ccccc2)[C@H]2CS(=O)(=O)C[C@H]21`: the cytotoxicity at 10 µM is -8.34%. Regarding `Cn1cc(-c2ncnc3c2CCN(C(=O)c2cnccn2)CC3)cn1`, the cytotoxicity at 10 µM came out at 6.93%. Next, `O=C(Nc1ccc(N2CCCCC2)nc1)N1CCc2sccc2C1`: -7.98%. Next, `Cc1ccccc1CCCN1C(=O)CC2(CCSC2)C1=O` (centres undefined): -3.45%; `O=C(c1cnccn1)N1CCCC2(COCCN(CC3CC3)C2)C1` (centres undefined): 1.39%. Under `Cc1ccccc1-c1noc(CN2CC(n3cccn3)C2)n1` stands -4.21%; under `O=C(c1cc2cc(F)ccc2[nH]1)N1CCC(Nc2ccc(F)cc2)CC1`, -7.36%; under `CC(C)NC(=O)c1ccc2c(c1)C1(CCN(C(C)C)CC1)C(=O)N2`, -7.47%.
